Results reported in ChEMBL document CHEMBL1132135, “Potent, orally absorbed glucagon receptor antagonists” (Bioorg Med Chem Lett, 1999).

What was measured:
[1] = biological target: Mitogen-activated protein kinase 14 (Homo sapiens, UniProt Q16539); assay: Inhibitory activity against p38-alpha kinase
Glucagon receptor [2] = biological target: T1, Glucagon receptor (Homo sapiens, UniProt P47871); assay: biochemical; type: cell-based, CHO
Glucagon receptor [3] = biological target: T2, Glucagon receptor (Mus musculus, UniProt Q61606); assay: Binding affinity towards glucagon receptor determined by reduction in binding of [125I]glucagon to the murine glucagon receptor (GGR) expressed on CHO cells in absence of Mg+2; type: cell-based
T2 sequence (Q61606 whole entry): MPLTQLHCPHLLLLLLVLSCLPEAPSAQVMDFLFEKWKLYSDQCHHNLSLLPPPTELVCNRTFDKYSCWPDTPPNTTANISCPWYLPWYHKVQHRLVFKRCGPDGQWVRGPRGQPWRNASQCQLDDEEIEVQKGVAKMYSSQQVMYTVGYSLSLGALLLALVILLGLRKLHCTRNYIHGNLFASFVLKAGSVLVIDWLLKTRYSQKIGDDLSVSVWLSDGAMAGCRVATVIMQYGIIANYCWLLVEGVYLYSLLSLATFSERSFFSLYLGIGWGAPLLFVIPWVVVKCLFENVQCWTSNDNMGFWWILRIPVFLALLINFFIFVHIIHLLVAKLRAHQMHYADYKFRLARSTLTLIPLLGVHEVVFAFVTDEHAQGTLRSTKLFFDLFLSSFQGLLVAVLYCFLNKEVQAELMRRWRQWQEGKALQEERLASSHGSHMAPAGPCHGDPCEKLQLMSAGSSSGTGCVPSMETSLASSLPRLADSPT

Glucagon receptor [4] = biological target: T1, Glucagon receptor; assay: Binding affinity towards glucagon receptor determined by reduction in binding of [125I]glucagon to the human glucagon receptor (GGR) expressed on CHO cells in presence of Mg+2; type: cell-based
Summary of the method: (§1)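 Radioligand binding to the glucagon receptor was run with 5 mM Mg2+ added, described as a physiological concentration.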

Glucagon receptor [5] = biological target: T2, Glucagon receptor; assay: (§2) Binding affinity towards glucagon receptor determined by reduction in binding of 125 I-glucagon to the murine glucagon receptor (mGLUR) expressed on CHO cells in presence of Mg+2; type: cell-based
Summary of the method: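 Mg2+ added at 5 mM, a physiological level, to the binding medium. IC50 reported in µM, with the number of determinations noted; where no IC50 was reached, percent inhibition is given at a single tested concentration.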

[6] = Selectivity ratio between the binding value of human glucagon receptor (GGR) with Mg+2 and the value of p38 kinase
[7] = biological target: Glucagon receptor (Mus musculus) (UniProt Q61606); assay: as §2; type: cell-based; conditions: concentration not given here; summary of the method: as §1
Glucagon receptor (Mus musculus), sequence (Q61606 whole entry): as above

Glucagon receptor [8] = biological target: T1, Glucagon receptor; assay: Binding affinity towards glucagon receptor determined by reduction in binding of 125 I-glucagon to the human glucagon receptor (hGLUR) expressed on CHO cells in absence of Mg+2 at 2 uM; type: cell-based
Glucagon receptor [9] = biological target: T2, Glucagon receptor; assay: Binding affinity towards glucagon receptor determined by reduction in binding of 125 I-glucagon to the murine glucagon receptor (mGLUR) expressed on CHO cells in presence of Mg+2 at 3 uM
Glucagon receptor [10] = biological target: T2, Glucagon receptor; assay: (§3) Binding affinity towards glucagon receptor determined by reduction in binding of 125 I-glucagon to the murine glucagon receptor (mGLUR) expressed on CHO cells in presence of Mg+2 at 1 uM; type: cell-based
[11] = biological target: Glucagon receptor (Mus musculus) (UniProt Q61606); assay: Binding affinity towards glucagon receptor determined by reduction in binding of 125 I-glucagon to the murine glucagon receptor (mGLUR) expressed on CHO cells in presence of Mg+2 at 3 uM; type: cell-based
[12] = Inhibition of p38 kinase at 2 uM
[13] = biological target: Glucagon receptor (Mus musculus) (UniProt Q61606); assay: as §3; type: cell-based
[14] = Inhibition of p38 kinase at 40 uM
[15] = Inhibition of p38 kinase at 1 uM
[16] = Inhibition of p38 kinase at 10 uM
[17] = Inhibition of p38 kinase at 5 uM
[18] = Inhibition of p38 kinase; conditions: concentration not given here

Mitogen-activated protein kinase 14, sequence (Q16539 whole entry): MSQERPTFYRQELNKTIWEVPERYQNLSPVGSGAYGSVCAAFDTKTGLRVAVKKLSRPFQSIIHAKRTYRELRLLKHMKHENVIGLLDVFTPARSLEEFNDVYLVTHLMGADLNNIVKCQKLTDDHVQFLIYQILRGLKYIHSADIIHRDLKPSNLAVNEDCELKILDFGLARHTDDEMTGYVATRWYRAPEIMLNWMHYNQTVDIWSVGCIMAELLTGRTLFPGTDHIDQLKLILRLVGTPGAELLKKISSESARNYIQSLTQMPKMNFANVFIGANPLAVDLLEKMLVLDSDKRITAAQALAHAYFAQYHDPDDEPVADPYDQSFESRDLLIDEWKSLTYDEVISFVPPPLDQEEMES
T1 sequence (P47871 whole entry): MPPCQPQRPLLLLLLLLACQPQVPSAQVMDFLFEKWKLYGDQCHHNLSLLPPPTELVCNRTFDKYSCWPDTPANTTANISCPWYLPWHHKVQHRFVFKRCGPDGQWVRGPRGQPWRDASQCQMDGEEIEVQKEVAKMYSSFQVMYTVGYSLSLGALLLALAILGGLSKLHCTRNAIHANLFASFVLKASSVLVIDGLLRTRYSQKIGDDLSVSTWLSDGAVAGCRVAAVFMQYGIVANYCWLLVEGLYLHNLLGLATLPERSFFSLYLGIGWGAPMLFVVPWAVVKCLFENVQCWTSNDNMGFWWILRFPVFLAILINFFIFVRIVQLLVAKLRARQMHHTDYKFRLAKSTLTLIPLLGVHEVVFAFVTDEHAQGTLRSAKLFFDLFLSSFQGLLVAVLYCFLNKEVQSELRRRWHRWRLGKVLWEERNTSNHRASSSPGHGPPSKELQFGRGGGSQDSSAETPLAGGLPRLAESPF

Row | SMILES | IC50 [1] [nM] | IC50 (Glucagon receptor [2]) [nM] | IC50 (Glucagon receptor [3]) [nM] | IC50 (Glucagon receptor [4]) [nM] | Ratio [6] | further results
1 | C[S+]([O-])c1ccc(-c2cc(-c3ccc(F)cc3)c(-c3ccncc3)[nH]2)cc1 (stereo not given) | 670 | 1100 |  |  |  | 
2 | CCCOc1cc(Br)ccc1-c1cc(-c2ccc(Cl)cc2)[nH]c1-c1ccncc1 |  | 4 | 49 | 130 |  | IC50 (Glucagon receptor [5]): 830 nM
3 | Fc1ccc(-c2cc[nH]c2-c2ccncc2)cc1 | 160 | > 3000 |  | > 3000 | > 18 | 
4 | Fc1ccc(-c2cc(-c3ccccc3)[nH]c2-c2ccncc2)cc1 | 800 | 390 | 2700 |  |  | 
5 | CCCOc1ccccc1-c1cc(-c2ccc(Cl)cc2)[nH]c1-c1ccncc1 | 2840 | 8 | 30 | 140 | 0.05 | IC50 (Glucagon receptor [5]): 700 nM
6 | CC(C)COc1ccccc1-c1cc(-c2ccc(Cl)cc2)[nH]c1-c1ccncc1 | 3760 | 3 | 150 | 200 | 0.05 | inhibition [7]: 17%
7 | CN1CCC(c2cc(-c3ccc(F)cc3)c(-c3ccncc3)[nH]2)CC1 | 20 |  |  |  | > 130 | inhibition (Glucagon receptor [8]): 7%
8 | CSc1ccc(-c2cc(-c3ccc(F)cc3)c(-c3ccncc3)[nH]2)cc1 | 1230 | 290 |  |  |  | 
9 | Clc1ccc(-c2cc(-c3ccc(Cl)cc3)c(-c3ccncc3)[nH]2)cc1 | 160 | 190 | 220 | 810 | 5 | Inhibition (Glucagon receptor [9]): 42%
10 | CCOc1ccccc1-c1cc(-c2ccc(Cl)cc2)[nH]c1-c1ccncc1 | 14200 | 40 | 340 | 500 | 0.03 | inhibition [7]: 22%
11 | Clc1ccc(-c2cc(-c3ccccc3Br)c(-c3ccncc3)[nH]2)cc1 | 1000 | 26 |  | 2300 | 2.3 | 
12 | COc1ccccc1-c1cc(-c2ccc(Cl)cc2)[nH]c1-c1ccncc1 | 2650 | 70 | 400 | 500 | 0.18 | inhibition [7]: 6%
13 | Fc1ccc(-c2cc(-c3ccc(F)cc3)c(-c3ccncc3)[nH]2)cc1 | 340 | 90 | 430 | 350 | 1 | Inhibition (Glucagon receptor [10]): 7%
14 | C=CCOc1ccccc1-c1cc(-c2ccc(Cl)cc2)[nH]c1-c1ccncc1 | 4740 | 17 | 270 | 260 | 0.05 | inhibition [11]: 50%
15 | C[S+]([O-])c1ccc(-c2nc(-c3ccc(F)cc3)c(-c3ccncc3)[nH]2)cc1 (stereo not given) [SB-203580] |  |  |  |  |  | inhibition (Glucagon receptor [8]): 18%; IC50 [12]: 37 nM
16 | Cc1cc(-c2ccc(F)cc2)c(-c2ccncc2)[nH]1 | 320 | > 3000 |  |  | > 9 | 
17 | O=C(O)c1ccc(-c2cc(-c3ccc(F)cc3)c(-c3ccncc3)[nH]2)cc1 | 90 | > 3000 |  |  |  | 
18 | Clc1ccc(-c2cc(-c3ccc(Br)cc3)c(-c3ccncc3)[nH]2)cc1 | 300 | 140 |  | 2300 | 7.6 | 
19 | Cc1ccc(-c2cc(-c3ccc(F)cc3)c(-c3ccncc3)[nH]2)cc1 | 1690 | 250 |  | 2200 | 1.3 | 
20 | CCOC(=O)c1ccc(-c2cc(-c3ccc(F)cc3)c(-c3ccncc3)[nH]2)cc1 | 260 | 850 |  |  |  | 
21 | CCCCCCOc1ccccc1-c1cc(-c2ccc(Cl)cc2)[nH]c1-c1ccncc1 | 2680 | 40 | 340 | 500 | 0.18 | inhibition [13]: 22%
22 | O=C(OCc1ccccc1)c1cc(-c2ccc(Cl)cc2)[nH]c1-c1ccncc1 |  | 60 | 800 | 1300 |  | inhibition [13]: 8%; inhibition [14]: 69%
23 | CCCCOc1ccccc1-c1cc(-c2ccc(Cl)cc2)[nH]c1-c1ccncc1 |  | 10 | 80 | 180 |  | inhibition [15]: 16%; IC50 (Glucagon receptor [5]): 1200 nM
24 | CC(C)Oc1ccccc1-c1cc(-c2ccc(Cl)cc2)[nH]c1-c1ccncc1 | 5540 | 30 | 700 | 910 | 0.16 | IC50 (Glucagon receptor [5]): > 1000 nM

Row | SMILES | IC50 [1] [nM] | IC50 (Glucagon receptor [2]) [nM] | IC50 (Glucagon receptor [3]) [nM] | IC50 (Glucagon receptor [4]) [nM] | Ratio [6] | further results
25 | Fc1ccc(-c2cc(-c3ccc(Cl)cc3)[nH]c2-c2ccncc2)cc1 | 1400 | 80 | 200 | 800 | 0.57 | inhibition [13]: 43%
26 | Fc1ccc(-c2cc(C3CCCCC3)[nH]c2-c2ccncc2)cc1 | 180 | 90 | > 1000 | 490 | 2.7 | IC50 (Glucagon receptor [5]): > 1000 nM
27 | CSc1ccc(-c2cc(-c3ccncc3)c(-c3ccc(F)cc3)[nH]2)cc1 | 44 |  |  |  |  | inhibition (Glucagon receptor [8]): 0%
28 | Nc1ccc(-c2cc(-c3ccc(F)cc3)c(-c3ccncc3)[nH]2)cc1 | 190 | 1400 |  |  |  | 
29 | Clc1ccc(-c2cc(-c3ccccc3)c(-c3ccncc3)[nH]2)cc1 | 210 | 60 |  | 380 | 1.8 | 
30 | CCCOc1ccc(Cl)cc1-c1cc(-c2ccc(Cl)cc2)[nH]c1-c1ccncc1 |  | 6 | 50 | 170 |  | inhibition [16]: 31%; IC50 (Glucagon receptor [5]): 1000 nM
31 | CCOC(=O)c1cc(-c2ccc(Cl)cc2)[nH]c1-c1ccncc1 | > 1000 | 90 | 500 | 400 |  | IC50 (Glucagon receptor [5]): > 3000 nM
32 | Clc1ccc(-c2cc(C3CCCCC3)c(-c3ccncc3)[nH]2)cc1 | > 10000 | 100 | 60 | > 3000 |  | IC50 (Glucagon receptor [5]): > 3000 nM
33 | Fc1ccc(-c2cc(-c3ccc(Cl)cc3Cl)[nH]c2-c2ccncc2)cc1 | 420 | 40 | 340 | 950 | 2.2 | inhibition [13]: 13%
34 | COc1ccc(-c2cc(-c3ccc(F)cc3)c(-c3ccncc3)[nH]2)cc1 | 2800 | 590 |  |  |  | 
35 | CC(C)c1cc(-c2ccc(Cl)cc2)[nH]c1-c1ccncc1 | > 10000 | 32 | 60 | 110 |  | IC50 (Glucagon receptor [5]): > 3000 nM
36 | CC(C)(C)c1ccc(-c2cc(-c3ccc(F)cc3)c(-c3ccncc3)[nH]2)cc1 | > 10000 | 850 |  |  |  | 
37 | CCCNc1ccccc1-c1cc(-c2ccc(Cl)cc2)[nH]c1-c1ccncc1 |  | 20 | 440 | 270 |  | IC50 (Glucagon receptor [5]): > 3000 nM; inhibition [17]: 52%
38 | COc1cccc(-c2cc(-c3ccc(Cl)cc3)[nH]c2-c2ccncc2)c1 | 420 | 60 |  | 450 | 1.1 | 
39 | O=[N+]([O-])c1ccc(-c2cc(-c3ccc(F)cc3)c(-c3ccncc3)[nH]2)cc1 | 50 | 360 |  |  |  | 
40 | CCc1ccc(-c2cc(-c3ccc(F)cc3)c(-c3ccncc3)[nH]2)cc1 | 1360 | 370 |  |  |  | 
41 | Clc1ccc(-c2ccc(-c3ccncc3)[nH]2)cc1 | > 10000 | 140 | 700 | > 3000 |  | IC50 (Glucagon receptor [5]): > 3000 nM
42 | C[S+]([O-])c1ccc(-c2cc(-c3ccncc3)c(-c3ccc(F)cc3)[nH]2)cc1 (stereo not given) | 5.3 |  |  |  |  | inhibition (Glucagon receptor [8]): 31%
43 | O=C(NCc1ccccc1)c1cc(-c2ccc(Cl)cc2)[nH]c1-c1ccncc1 |  | > 3000 |  |  |  | inhibition [15]: 0%
44 | N#Cc1ccc(-c2cc(-c3ccc(F)cc3)c(-c3ccncc3)[nH]2)cc1 | 50 | 140 | 230 | 4900 | 102 | inhibition [11]: 42%
45 | COc1ccc(-c2cc(-c3ccc(Cl)cc3)[nH]c2-c2ccncc2)cc1 | 1150 | 100 | 240 | 1600 | 1.4 | inhibition [13]: 16%
46 | O=C(O)c1cc(-c2ccc(Cl)cc2)[nH]c1-c1ccncc1 | > 1000 | > 3000 |  |  |  | 
47 | Fc1ccc(-c2cc(-c3cccc(Cl)c3)[nH]c2-c2ccncc2)cc1 | 420 | 40 | 460 | 990 | 2.3 | inhibition [13]: 28%
48 | CCCOc1cccc(OCCC)c1-c1cc(-c2ccc(Cl)cc2)[nH]c1-c1ccncc1 |  | 40 | 670 | 290 |  | IC50 (Glucagon receptor [5]): > 3000 nM; inhibition [18]: 5%
